# CHOP inhibitor: inhibitors of CHOP induction in ER stress response | CHO-K1 CHOP-promoter luciferase, tunicamycin-induced, 15-18 h | inhibition, % at 10 µM | 220,000 compounds, 3.8% hits;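 active = compounds that reduced the stress-induced luciferase reporter signal by more than about 70% of percent inhibition, limit read from the data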;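 also: 0% = tunicamycin plus vehicle and 100% = wells without tunicamycin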
# Hep lipid drop: modulators of hepatic lipid droplet formation; AML12 mouse hepatocytes, oleate lipid droplets, BODIPY imaging; inhibition, % at 6.5 µM; 240,000 compounds, 0.4% hits; AID 1656;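 active = lipid droplet intensity inhibited by at least 50%, with more than 500 cells counted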
#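 Test system: AML12 mouse liver cells; schedule: overnight exposure; technique: high-content imaging of BODIPY-stained droplets and DAPI nuclei; read-out: % inhibition of corrected integrated BODIPY droplet signal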
# TMEM16A act: activators or potentiators of mouse TMEM16A chloride channel. B-score at 10 µM. Q8BHY3. HEK293 TMEM16A/YFP-H148Q/I152L, iodide quench fluorescence; active compounds read low. 340,000 compounds, 0.3% hits. AID 623877;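 active = fluorescence-ratio B-score plate-corrected deviation score at least 3 library SD below zero, with starting fluorescence score within 5 deviations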;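 also: channel opened by trigger with iodide after compound preincubation; score built on the fluorescence ratio of max minus min over baseline; more negative score means more quench and so TMEM16A activation or potentiation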
# Target sequence (Q8BHY3 whole entry, looked up): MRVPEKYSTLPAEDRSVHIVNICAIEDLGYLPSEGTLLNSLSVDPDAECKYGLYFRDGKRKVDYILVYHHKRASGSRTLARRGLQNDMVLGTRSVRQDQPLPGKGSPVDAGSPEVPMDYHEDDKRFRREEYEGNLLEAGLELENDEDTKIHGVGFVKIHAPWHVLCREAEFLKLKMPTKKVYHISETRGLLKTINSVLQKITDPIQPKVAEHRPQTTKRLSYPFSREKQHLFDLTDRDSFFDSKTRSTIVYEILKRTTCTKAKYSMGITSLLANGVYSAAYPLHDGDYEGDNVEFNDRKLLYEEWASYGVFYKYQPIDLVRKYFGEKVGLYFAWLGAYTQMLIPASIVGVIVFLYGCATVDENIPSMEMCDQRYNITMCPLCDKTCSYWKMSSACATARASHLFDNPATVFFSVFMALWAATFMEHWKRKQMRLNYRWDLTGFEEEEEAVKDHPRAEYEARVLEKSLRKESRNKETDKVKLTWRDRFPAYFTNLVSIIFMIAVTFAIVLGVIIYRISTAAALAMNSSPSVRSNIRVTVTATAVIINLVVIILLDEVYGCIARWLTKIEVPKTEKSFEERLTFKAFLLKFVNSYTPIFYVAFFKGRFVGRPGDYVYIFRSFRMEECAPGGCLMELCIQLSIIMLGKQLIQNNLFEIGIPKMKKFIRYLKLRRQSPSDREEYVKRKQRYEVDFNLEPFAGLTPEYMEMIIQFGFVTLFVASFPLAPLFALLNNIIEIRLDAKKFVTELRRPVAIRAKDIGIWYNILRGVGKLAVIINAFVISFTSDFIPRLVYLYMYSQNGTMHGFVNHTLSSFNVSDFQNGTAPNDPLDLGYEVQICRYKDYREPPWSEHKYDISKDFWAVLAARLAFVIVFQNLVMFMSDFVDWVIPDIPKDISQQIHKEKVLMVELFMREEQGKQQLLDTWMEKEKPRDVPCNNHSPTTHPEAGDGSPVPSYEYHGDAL
# TMEM16A inh: inhibitors of mouse TMEM16A calcium-activated chloride channel | Q8BHY3 | HEK293 TMEM16A/YFP iodide influx fluorescence, ionomycin | normalized B-score (activity score, 25-100; higher = stronger inhibition) at 10 µM | 310,000 compounds, 1.2% hits | AID 588511;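 active = ratio plate-corrected score three or more library SD toward inhibition, starting fluorescence score within five deviations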;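 also: score derived from kinetic fluorescence span divided by baseline fluorescence per well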
# UPR XBP1 act: activators of adaptive arm of unfolded protein response (XBP1); CHO-XBP1 luciferase reporter, IRE1-XBP1 UPR activation, luminescence; percent of tunicamycin response, DMSO as zero; activation, % at 20 µM; 330,000 compounds, 0.33% hits;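 active = versus positive control, 20 µM dose yields 30% or more activation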;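 also: 100% = tunicamycin at 10 µg/mL and 0% = DMSO only wells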
#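 Assay system: CHO-XBP1 luciferase reporter cells; Schedule: 6 h treatment, 37 °C; Detection: glow luminescence from Steady-Glo reagent; Benchmarks: high control tunicamycin 10 µg/mL final, low control DMSO vehicle only.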
# CHOP UPR activ: apoptotic UPR (CHOP) activation. CHO-CHOP luciferase reporter, luminescence; percent of tunicamycin response over DMSO baseline. activation, % at 10 µM. 330,000 compounds, 0.34% hits. AID 449763;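 active = at 10 µM dose, activation of 40% or more, normalized to positive control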;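 also: 100% = tunicamycin at 10 µg/mL and 0% = DMSO alone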
#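 assay system = CHO CHOP reporter cells | amount = 500 CHO-CHOP cells per well | buffer or medium = F12 with 10% FBS | incubation = 16-18 h cell attachment, then 6 h compound exposure, 37 °C | detection = luminescence read with Steady-Glo | read-out = percent activation relative to tunicamycin control | controls = tunicamycin high control, DMSO low control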
# Starred values were filed as active, the others as inactive; i = inactive; . = no result shown. A selection: hits, their analogues and other compounds. The true share with any hit is near 4.2%.
SMILES,CHOP inhibitor,Hep lipid drop,TMEM16A act,TMEM16A inh,UPR XBP1 act,CHOP UPR activ
O=c1nc2ccc(Cl)cn2c2ccc(S(=O)(=O)N3CCOCC3)cc12,.,-2,i,i,-1,2
CCOC(=O)C(NC(C)=O)C(O)c1ccc([N+](=O)[O-])cc1 (centres undefined),-4,2,i,i,-3,3
Cc1cccc(NCC(=O)N/N=C/c2cccc(Br)c2)c1,84*,-4,i,i,4,1
O=C(O)CC1NC(=S)N(c2ccccc2)C1=O (centres undefined),20,-10,i,i,-2,-1
c1cncc(-c2nc(-c3cccs3)cs2)c1,27,.,i,i,1,0
Cc1cc(OCC(=O)NC(C)c2ccccc2)ccc1[N+](=O)[O-] (centres undefined),-11,-8,i,i,0,-1
CCCC(C(=O)NC(C)(C)C)N(CC1CCCO1)C(=O)CNS(=O)(=O)c1ccc(F)cc1 (centres undefined),.,-4,i,i,-3,1
CCOC(=O)c1c(C)oc2c1cc(O)c1ccccc12,77*,.,i,i,4,5
CCCCn1c(-c2csc3c2CCCC3)n[nH]c1=S,12,-5,.,i,2,0
Cc1[nH]n(-c2ccc(F)cc2)c(=O)c1/C=N/c1sc2c(c1C#N)CCCC2,90*,.,i,i,-3,-1
CCCCOc1ccc(N2C(=O)C(C)CNC2=S)cc1 (centres undefined),.,.,i,.,.,.
O=C(CSc1nc2ccccc2c(=O)[nH]1)Nc1ccccc1C(F)(F)F,.,10,i,i,-2,-2
CCOc1ccc(C(=O)N[C@H](C(=O)Nc2cccc(S(=O)(=O)N3CCCCC3)c2)C(C)C)cc1,85*,29,i,i,1,2
CC(=O)Nc1c(C(=O)c2ccc(F)cc2)oc2ccccc12,14,.,i,i,1,-3
CC(C)(CO)NCc1ccccc1OCC(=O)Nc1ccccc1,6,10,i,i,0,0
O=C(CN1/C(=C(/O)c2ccccc2)C(=O)c2ccccc2S1(=O)=O)c1ccccc1,96*,8,i,i,1,-1
O=C(OC(c1ccc(NS(=O)(=O)c2ccccc2)cc1)(C(F)(F)F)C(F)(F)F)c1ccccc1,92*,11,i,i,3,2
O=C1S/C(=C\c2ccc(O)c([N+](=O)[O-])c2)C(=O)N1c1ccccc1Cl,48,0,i,100*,0,0
O=C(O)c1ccccc1C(=O)Nc1c(-c2ccccc2)nc2ccccn12,.,-1,i,i,2,1
O=C(c1cccc(S(=O)(=O)N2CCCC2)c1)N1CCN(Cc2ccccc2)CC1,.,.,i,.,-1,0
Cc1oc2ccc(OC(=O)c3cccs3)cc2c1C(=O)OC(C)C,10,.,i,i,6,5
CCN(CC)S(=O)(=O)c1ccc(C)c(NC(=O)COc2ccc(Cl)cc2Br)c1,74*,14,i,i,3,6
CCNC(=O)C1OC(n2cnc3c(NCc4ccccc4)ncnc32)C(O)C1O (centres undefined),-7,.,.,.,.,.
Cc1sc2ncnc(N3CCN(CCOc4ccc(Cl)cc4)CC3)c2c1C,92*,-17,i,100*,-2,5
COc1ccc(-c2nsc3c(N4CCCCC4)ncnc23)cc1,82*,.,i,i,-5,-8
SMILES,CHOP inhibitor,Hep lipid drop,TMEM16A act,TMEM16A inh,UPR XBP1 act,CHOP UPR activ
CC1C/C(=N/NC(=O)c2ccc(CSc3nc4ccccc4[nH]3)cc2)CC(C)(C)C1 (centres undefined),75*,-10,i,i,-2,2
O=C(CCS(=O)(=O)c1ccccc1)Nc1nc(-c2cccs2)cs1,39,7,-7.9*,i,2,1
CN1c2ccccc2C(O)=C(C(=S)Nc2ccccc2)S1(=O)=O,-3,24,i,i,-1,0
CCC(=O)c1ccc(OCC(=O)OC(C)C(=O)N2CCc3ccccc32)cc1 (centres undefined),.,.,i,i,-1,1
CCOc1cc2c(cc1OCC)C(c1ccccc1)N(c1ccc(C(=O)O)cc1)C(=O)C2 (centres undefined),-6,1,i,i,1,3
O=C(Nc1ccc(N2CCN(C(=O)c3ccccc3)CC2)c(Cl)c1)c1ccc(Br)o1,85*,.,i,i,-2,4
CCOC(=O)Cc1csc(SCC(=O)N(CC(C)C)c2c(N)n(Cc3ccccc3)c(=O)[nH]c2=O)n1,.,.,i,i,-3,2
Cc1cccc(OCC(=O)N/N=C\c2cc3c(cc2[N+](=O)[O-])OCO3)c1C,65,-18,i,25*,-5,-3
Clc1cccc(NCc2nnc(SCc3ccccc3)o2)c1,71*,-17,i,i,2,-1
CCn1cc(C(=O)NC(C)C23CC4CC(CC(C4)C2)C3)cn1 (centres undefined),-21,-4,i,i,2,2
CN(C)c1ncc(S(=O)(=O)c2ccccc2)c(N)n1,12,-12,i,i,-3,0
N#CC1=C(N)OC2=C(CC/C2=C\c2ccc(F)cc2)C1c1ccc(F)cc1 (centres undefined),79*,25,.,i,6,116*
CCOC(=O)C1(CCc2ccccc2)CCN(Cc2c(O)cccc2OC)CC1,73*,-66,i,i,-5,-3
Cc1ccc(NC(=O)Cn2c3ccc(F)cc3c3nc4n(c(=O)c32)CCS4)cc1F,16,5,i,i,-3,0
CC1CCc2nc(NC(=O)Cc3cccs3)sc2C1 (centres undefined),7,1,i,i,3,4
O=c1cc(-c2ccccc2Cl)oc2c(NS(=O)(=O)c3cc(Cl)cc(Cl)c3O)ccc(O)c12,48,-10,i,100*,-2,-1
Cc1ccc(C(=O)c2oc3ccccc3c2NC(=O)c2cc(-c3cc(C)ccc3O)n[nH]2)cc1,71*,10,i,i,60*,10
Cc1cc(C(=O)CSc2nnc(N)s2)c(C)n1CCc1ccc(Cl)cc1,40,.,i,i,1,2
C/C(=N\NC(=O)c1ccc(Br)cc1)C1C(=O)c2ccccc2C1=O,-17,-15,i,100*,5,2
C=CCN1C(=O)c2cccc3c(N4CCCCC4)ccc(c23)C1=O,20,-17,i,i,1,8
Fc1ccc(Cn2c(-c3cscn3)nc3ccccc32)c(Cl)c1,94*,-2,i,i,0,-1
